# The source made the active and inactive calls. No cut-off for these calls is given here.
# How the values were obtained:
# CAL-27 [1] = assay: Potentiation of cisplatin-induced apoptosis in human CAL27 cells at 0.5 uM preincubated for 48 hrs followed by cisplatin treatment for 6 hrs measured after 24 hrs by propidium iodide dye-based flow cytometry (reference value: 21.8%); format: functional
# CAL-27 [2] = assay: Potentiation of 0.316 uM cisplatin-induced cytotoxicity against human CAL27 cells assessed as decrease in cell viability by measuring combination index at 1000 uM preincubated for 48 hrs followed by cisplatin treatment measured after 72 hrs by MTT assay; format: functional; conditions: in the assay text read “at 1000 nM” for “at 1000 uM”
# How it was run: (§1)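 Cal27 and cisplatin-resistant Cal27CisR cells were preincubated with the HDAC inhibitor for 48 h, then given cisplatin in combination. Viability was read by MTT after 72 h. The combination index was computed by the Chou–Talalay method: CI > 1 is antagonism, CI = 1 is additive, and CI < 0.9 is synergism. Points with fraction affected below 0.20 were flagged.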
# CAL-27 [3] = assay: Potentiation of 0.5 uM cisplatin-induced cytotoxicity against human CAL27 cells assessed as decrease in cell viability by measuring combination index at 1500 uM preincubated for 48 hrs followed by cisplatin treatment measured after 72 hrs by MTT assay; format: functional; how it was run: as §1
# CAL-27 [4] = assay: Potentiation of 1 uM cisplatin-induced cytotoxicity against human CAL27 cells assessed as decrease in cell viability by measuring combination index at 900 uM preincubated for 48 hrs followed by cisplatin treatment measured after 72 hrs by MTT assay; format: functional
# How it was run: (§2)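 HDAC inhibitor was added 48 h before cisplatin, then cells were exposed to cisplatin for 72 h and viability was read by MTT assay. Combination index was computed by the Chou–Talalay method: CI > 1 is antagonism, CI = 1 additive, CI < 0.9 synergism. Points with fraction affected below 0.20 were flagged.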
# CAL-27 [5] = assay: Potentiation of 1 uM cisplatin-induced cytotoxicity against human CAL27 cells assessed as decrease in cell viability by measuring combination index at 1500 uM preincubated for 48 hrs followed by cisplatin treatment measured after 72 hrs by MTT assay; format: functional; conditions: in the assay text read “at 1500 nM” for “at 1500 uM”; how it was run: as §1
# CAL-27 [6] = assay: Potentiation of 1 uM cisplatin-induced cytotoxicity against human CAL27 cells assessed as decrease in cell viability by measuring combination index at 2000 uM preincubated for 48 hrs followed by cisplatin treatment measured after 72 hrs by MTT assay; format: functional; conditions: in the assay text read “at 2000 nM” for “at 2000 uM”; how it was run: as §1
# CAL-27 [7] = assay: Potentiation of 2 uM cisplatin-induced cytotoxicity against human CAL27 cells assessed as decrease in cell viability by measuring combination index at 1000 uM preincubated for 48 hrs followed by cisplatin treatment measured after 72 hrs by MTT assay; format: functional; conditions: in the assay text read “at 1000 nM” for “at 1000 uM”; how it was run: as §2
# CAL-27 [8] = assay: Potentiation of 2 uM cisplatin-induced cytotoxicity against human CAL27 cells assessed as decrease in cell viability by measuring combination index at 2000 uM preincubated for 48 hrs followed by cisplatin treatment measured after 72 hrs by MTT assay; format: functional; conditions: in the assay text read “at 2000 nM” for “at 2000 uM”; how it was run: as §2
# CAL-27 [9] = assay: Potentiation of 5 uM cisplatin-induced cytotoxicity against human CAL27 cells assessed as decrease in cell viability by measuring combination index at 900 uM preincubated for 48 hrs followed by cisplatin treatment measured after 72 hrs by MTT assay; format: functional; conditions: in the assay text read “at 900 nM” for “at 900 uM”; how it was run: as §2
# [10] = target: T1, Histone deacetylase 1/6 (Homo sapiens) (UniProt Q13547+Q9UBN7); assay: Inhibition of HDAC1/HDAC6 in human Cal27CisR cells assessed as potentiation of 1 uM cisplatin-induced cytotoxicity by measuring combination index at 1500 uM preincubated for 48 hrs followed by cisplatin treatment measured after 72 hrs by MTT assay; format: cell-based
# T1 sequence (Q13547 whole entry, looked up): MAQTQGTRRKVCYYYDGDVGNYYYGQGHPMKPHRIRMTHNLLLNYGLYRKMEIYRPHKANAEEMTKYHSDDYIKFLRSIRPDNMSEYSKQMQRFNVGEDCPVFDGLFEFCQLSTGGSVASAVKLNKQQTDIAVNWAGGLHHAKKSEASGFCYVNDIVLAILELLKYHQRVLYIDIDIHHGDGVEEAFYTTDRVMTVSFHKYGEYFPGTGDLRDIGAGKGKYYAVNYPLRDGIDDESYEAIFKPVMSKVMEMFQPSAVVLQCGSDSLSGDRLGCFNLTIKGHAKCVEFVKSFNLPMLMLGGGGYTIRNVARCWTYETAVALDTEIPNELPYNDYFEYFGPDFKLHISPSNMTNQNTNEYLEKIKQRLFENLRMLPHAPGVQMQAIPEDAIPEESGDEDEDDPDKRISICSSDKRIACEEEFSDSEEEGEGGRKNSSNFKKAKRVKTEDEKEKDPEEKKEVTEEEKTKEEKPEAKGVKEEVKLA
# T1 sequence (Q9UBN7 whole entry, looked up): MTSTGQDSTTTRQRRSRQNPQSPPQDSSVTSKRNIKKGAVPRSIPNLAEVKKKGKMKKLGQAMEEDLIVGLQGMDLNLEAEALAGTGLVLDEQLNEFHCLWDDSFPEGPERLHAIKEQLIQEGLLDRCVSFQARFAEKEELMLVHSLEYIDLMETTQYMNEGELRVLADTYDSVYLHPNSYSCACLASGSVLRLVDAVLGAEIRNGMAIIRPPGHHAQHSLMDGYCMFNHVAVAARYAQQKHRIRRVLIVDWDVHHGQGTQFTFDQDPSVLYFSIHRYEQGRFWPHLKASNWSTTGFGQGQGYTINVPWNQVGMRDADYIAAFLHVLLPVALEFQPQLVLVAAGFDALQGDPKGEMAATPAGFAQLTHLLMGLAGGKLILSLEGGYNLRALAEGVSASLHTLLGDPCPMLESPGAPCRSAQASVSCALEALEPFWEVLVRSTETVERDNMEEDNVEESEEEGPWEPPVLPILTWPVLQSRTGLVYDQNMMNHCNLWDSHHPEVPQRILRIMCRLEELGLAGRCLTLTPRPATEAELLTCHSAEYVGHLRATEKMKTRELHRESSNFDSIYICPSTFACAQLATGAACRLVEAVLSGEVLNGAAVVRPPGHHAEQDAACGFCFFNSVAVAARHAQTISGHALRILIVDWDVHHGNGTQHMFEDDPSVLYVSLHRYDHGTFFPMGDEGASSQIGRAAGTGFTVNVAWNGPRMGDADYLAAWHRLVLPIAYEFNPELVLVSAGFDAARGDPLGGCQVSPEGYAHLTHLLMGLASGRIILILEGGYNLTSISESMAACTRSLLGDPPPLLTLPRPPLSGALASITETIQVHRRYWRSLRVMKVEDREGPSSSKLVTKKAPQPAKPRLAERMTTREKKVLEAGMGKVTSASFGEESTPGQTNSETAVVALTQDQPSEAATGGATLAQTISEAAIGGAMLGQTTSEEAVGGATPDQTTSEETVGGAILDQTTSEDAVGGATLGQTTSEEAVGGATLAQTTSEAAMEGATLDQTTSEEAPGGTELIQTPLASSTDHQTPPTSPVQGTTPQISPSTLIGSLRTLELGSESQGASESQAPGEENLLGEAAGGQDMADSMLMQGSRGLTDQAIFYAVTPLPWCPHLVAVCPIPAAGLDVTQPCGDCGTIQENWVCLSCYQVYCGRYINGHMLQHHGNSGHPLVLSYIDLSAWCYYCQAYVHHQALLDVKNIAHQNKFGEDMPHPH
# How it was run: (§3)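 Cal27CisR cells preincubated 48 h with the HDAC inhibitor, then exposed to cisplatin for 72 h. Viability read by MTT. Combination index calculated by the Chou–Talalay method: CI > 1 antagonism, CI = 1 additive, CI < 0.9 synergism. Points with fraction affected below 0.20 are flagged. Values are the mean of three experiments.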
# [11] = target: T1, Histone deacetylase 1/6 (Homo sapiens); assay: Inhibition of HDAC1/HDAC6 in human Cal27CisR cells assessed as potentiation of 1 uM cisplatin-induced cytotoxicity by measuring combination index at 2000 uM preincubated for 48 hrs followed by cisplatin treatment measured after 72 hrs by MTT assay; format: cell-based; how it was run: as §3
# [12] = target: T1, Histone deacetylase 1/6 (Homo sapiens); assay: Inhibition of HDAC1/HDAC6 in human Cal27CisR cells assessed as potentiation of 5 uM cisplatin-induced cytotoxicity by measuring combination index at 1000 uM preincubated for 48 hrs followed by cisplatin treatment measured after 72 hrs by MTT assay; format: cell-based; how it was run: as §1
# [13] = target: T1, Histone deacetylase 1/6 (Homo sapiens); assay: Inhibition of HDAC1/HDAC6 in human Cal27CisR cells assessed as potentiation of 5 uM cisplatin-induced cytotoxicity by measuring combination index at 2000 uM preincubated for 48 hrs followed by cisplatin treatment measured after 72 hrs by MTT assay; format: cell-based; how it was run: as §1
# CAL-27 [14] = assay: Potentiation of cisplatin-induced apoptosis in human CAL27 cells at 1 uM preincubated for 48 hrs followed by cisplatin treatment for 6 hrs measured after 24 hrs by propidium iodide dye-based flow cytometry; format: functional, cell-based
# Cal27CisR = assay: Induction of apoptosis in human Cal27CisR cells at 0.5 uM for 48 hrs by propidium iodide dye-based flow cytometry; format: functional, cell-based
# [15] = target: T1, Histone deacetylase 1/6 (Homo sapiens); assay: Inhibition of HDAC1/HDAC6 in human Cal27CisR cells assessed as potentiation of 10 uM cisplatin-induced cytotoxicity by measuring combination index at 1500 nM preincubated for 48 hrs followed by cisplatin treatment measured after 72 hrs by MTT assay
# [16] = target: T1, Histone deacetylase 1/6 (Homo sapiens); assay: Inhibition of HDAC1/HDAC6 in human Cal27CisR cells assessed as potentiation of 10 uM cisplatin-induced cytotoxicity by measuring combination index at 2000 nM preincubated for 48 hrs followed by cisplatin treatment measured after 72 hrs by MTT assay
# [17] = target: T1, Histone deacetylase 1/6 (Homo sapiens); assay: Inhibition of HDAC1/HDAC6 in human Cal27CisR cells assessed as potentiation of 20 uM cisplatin-induced cytotoxicity by measuring combination index at 1000 nM preincubated for 48 hrs followed by cisplatin treatment measured after 72 hrs by MTT assay
# [18] = target: T1, Histone deacetylase 1/6 (Homo sapiens); assay: Inhibition of HDAC1/HDAC6 in human Cal27CisR cells assessed as potentiation of 20 uM cisplatin-induced cytotoxicity by measuring combination index at 1500 nM preincubated for 48 hrs followed by cisplatin treatment measured after 72 hrs by MTT assay
# [19] = target: T1, Histone deacetylase 1/6 (Homo sapiens); assay: Inhibition of HDAC1/HDAC6 in human Cal27CisR cells assessed as potentiation of 3.16 uM cisplatin-induced cytotoxicity by measuring combination index at 1000 nM preincubated for 48 hrs followed by cisplatin treatment measured after 72 hrs by MTT assay
SMILES,Activity (CAL-27 [1]),CI (CAL-27 [2]),CI (CAL-27 [3]),CI (CAL-27 [4]),CI (CAL-27 [5]),CI (CAL-27 [6]),CI (CAL-27 [7]),CI (CAL-27 [8]),CI (CAL-27 [9]),CI [10],CI [11],CI [12],CI [13],Activity (CAL-27 [14]),Activity (Cal27CisR),CI [15],CI [16],CI [17],CI [18],CI [19]
COc1cc(NC(=O)NOCCCCCC(=O)NO)c2nc(OC)cc(C)c2c1,33.3%,–,–,–,–,–,–,–,–,–,–,–,–,–,–,–,–,–,–,–
COc1cc(NC(=O)NOCCCCCC(=O)NO)c2ncccc2c1,–,0.77,0.74,0.54,0.64,0.75,0.41,0.7,0.37,1,0.82,0.43,0.59,Active,inactive,0.51,0.65,0.48,0.62,0.63

# Reference: ChEMBL document CHEMBL4014350, “Alkoxyurea-Based Histone Deacetylase Inhibitors Increase Cisplatin Potency in Chemoresistant Cancer Cell Lines” (J Med Chem, 2017)
